In ChEMBL document CHEMBL1123950, “N-(Retinoyl)amino acids. Synthesis and chemopreventive activity in vitro” (1988):
One block for each compound: values may come before it.

Tests used:
[1] = system: Cricetinae gen. sp.; experiment: Cultures with minimal degree of squamous metaplasia at a conc of 10e-9 M; format: functional, Cricetulus griseus
Outline: (§1)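 Tracheas from 29-31-day-old hamsters fed a vitamin A free diet; cultured in serum-free CMRL 1066 (insulin 1.0 μg/mL, hydrocortisone hemisuccinate 0.1 μg/mL, glutamine 2 mM, Garamycin 50 μg/mL), 50% O2/45% N2/5% CO2, rocked, 36 °C. Retinoid-free 3 days, then retinoid in DMSO (final 0.1%) for 7 days; medium and gas changed three times. Formalin-fixed day 10; squamous metaplasia graded: mild 2-10%, marked 10-40%, severe >40%.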

[2] = system: Cricetinae gen. sp.; experiment: Cultures with no evidence of squamous metaplasia at a conc of 10e-10 M; format: functional, Cricetulus griseus; outline: as §1
[3] = system: Cricetinae gen. sp.; experiment: Cultures with minimal degree of squamous metaplasia at a conc of 10e-10 M; format: functional, Cricetulus griseus; outline: as §1
[4] = system: Cricetinae gen. sp.; experiment: Cultures with mild degree of squamous metaplasia at a conc of 10e-10 M; format: functional, Cricetulus griseus; outline: as §1
[5] = system: Cricetinae gen. sp.; experiment: Cultures with no evidence of squamous metaplasia at a conc of 10e-8; format: functional, Cricetulus griseus; outline: as §1
[6] = system: Cricetinae gen. sp.; experiment: Cultures with no evidence of squamous metaplasia at a conc of 10e-11 M; format: functional, Cricetulus griseus; outline: as §1
[7] = system: Cricetinae gen. sp.; experiment: Cultures with marked degree of squamous metaplasia at a conc of 10e-10 M; format: functional, Cricetulus griseus; outline: as §1
[8] = system: Cricetinae gen. sp.; experiment: Cultures with mild degree of squamous metaplasia at a conc of 10e-8 M; format: functional, Cricetulus griseus; outline: as §1
[9] = system: Cricetinae gen. sp.; experiment: Cultures with marked degree of squamous metaplasia at a conc of 10e-9 M; format: functional, Cricetulus griseus; outline: as §1
[10] = system: Cricetinae gen. sp.; experiment: Cultures with minimal degree of squamous metaplasia at a conc of 10e-11 M; format: functional, Cricetulus griseus; outline: as §1
[11] = system: Cricetinae gen. sp.; experiment: Cultures with no evidence of squamous metaplasia at a conc of 10e-9 M; format: functional, Cricetulus griseus; outline: as §1
[12] = system: Cricetinae gen. sp.; experiment: Cultures with minimal degree of squamous metaplasia at a conc of 10e-8 M; format: functional, Cricetulus griseus; outline: as §1
[13] = system: Cricetinae gen. sp.; experiment: Cultures with marked degree of squamous metaplasia at a conc of 10e-11 M; format: functional; outline: as §1
[14] = system: Cricetinae gen. sp.; experiment: Cultures with severe degree of squamous metaplasia at a conc of 10e-9 M; format: functional, Cricetulus griseus; outline: as §1
[15] = system: Cricetinae gen. sp.; experiment: Cultures with severe degree of squamous metaplasia at a conc of 10e-8 M; format: functional, Cricetulus griseus; outline: as §1
[16] = system: Cricetinae gen. sp.; experiment: Reversal of keratinization in vitamin A deficient hamster trachea culture at a conc of 10e-8 M; format: functional, Cricetulus griseus; conditions: read-out: ED50 (the source's name)
Outline: (§2)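 Tracheas from 29-31-day-old hamsters kept on a vitamin A free diet, cultured in serum-free CMRL 1066 (insulin 1.0 μg/mL, hydrocortisone hemisuccinate 0.1 μg/mL, glutamine 2 mM, Garamycin 50 μg/mL), 50% O2/45% N2/5% CO2, rocked at 36 °C. Retinoid-free for 3 days, then retinoid in DMSO (0.1% final) for 7 days. Fixed in formalin; squamous metaplasia graded mild 2-10%, marked 10-40%, severe >40%.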

[17] = system: Cricetinae gen. sp.; experiment: Cultures with mild degree of squamous metaplasia at a conc of 10e-11 M; format: functional, Cricetulus griseus; outline: as §1
[18] = system: Cricetinae gen. sp.; experiment: Cultures with mild degree of squamous metaplasia at a conc of 10e-9 M; format: functional, Cricetulus griseus; outline: as §1
[19] = system: Cricetinae gen. sp.; experiment: Cultures with severe degree of squamous metaplasia at a conc of 10e-11 M; format: functional, Cricetulus griseus; outline: as §1
[20] = system: Cricetinae gen. sp.; experiment: Cultures with severe degree of squamous metaplasia at a conc of 10e-10 M; format: functional, Cricetulus griseus; outline: as §1
[21] = system: Cricetinae gen. sp.; experiment: Cultures with marked degree of squamous metaplasia at a conc of 10e-8 M; format: functional, Cricetulus griseus; outline: as §1
[22] = system: Cricetinae gen. sp.; experiment: Cultures with minimal degree of squamous metaplasia at a concentration of 10e-9 M; format: functional, Cricetulus griseus; outline: as §1
[23] = system: Cricetinae gen. sp.; experiment: Cultures with severe degree of squamous metaplasia at a concentration of 10e-8 M; format: functional, Cricetulus griseus; outline: as §2
[24] = system: Cricetinae gen. sp.; experiment: Cultures with marked degree of squamous metaplasia at a concentration of 10e-8 M; format: functional, Cricetulus griseus; outline: as §1
[25] = system: Cricetinae gen. sp.; experiment: Cultures with no evidence of squamous metaplasia at a concentration of 10e-8 M; format: functional, Cricetulus griseus; outline: as §1
[26] = system: Cricetinae gen. sp.; experiment: Cultures with no evidence of squamous metaplasia at a concentration of 10e-9 M; format: functional, Cricetulus griseus; outline: as §1
[27] = system: Cricetinae gen. sp.; experiment: Cultures with minimal degree of squamous metaplasia at a concentration of 10e-10 M; format: functional, Cricetulus griseus; outline: as §1
[28] = system: Cricetinae gen. sp.; experiment: Cultures with severe degree of squamous metaplasia at a concentration of 10e-11 M; format: functional, Cricetulus griseus; outline: as §2
[29] = system: Cricetinae gen. sp.; experiment: Cultures with mild degree of squamous metaplasia at a concentration of 10e-11 M; format: functional, Cricetulus griseus; outline: as §1
[30] = system: Cricetinae gen. sp.; experiment: Cultures with severe degree of squamous metaplasia at a concentration of 10e-9 M; format: functional, Cricetulus griseus; outline: as §2
[31] = system: Cricetinae gen. sp.; experiment: Cultures with mild degree of squamous metaplasia at a concentration of 10e-9 M; format: functional, Cricetulus griseus; outline: as §1
[32] = system: Cricetinae gen. sp.; experiment: Cultures with mild degree of squamous metaplasia at a concentration of 10e-8 M; format: functional, Cricetulus griseus; outline: as §1
[33] = system: Cricetinae gen. sp.; experiment: Cultures with minimal degree of squamous metaplasia at a concentration of 10e-11 M; format: functional, Cricetulus griseus; outline: as §1
[34] = system: Cricetinae gen. sp.; experiment: Cultures with marked degree of squamous metaplasia at a concentration of 10e-10 M; format: functional, Cricetulus griseus; outline: as §1
[35] = system: Cricetinae gen. sp.; experiment: Cultures with mild degree of squamous metaplasia at a concentration of 10e-10 M; format: functional, Cricetulus griseus; outline: as §1
[36] = system: Cricetinae gen. sp.; experiment: Reversal of keratinization in vitamin A deficient hamster trachea culture at a concentration of 10e-8 M; format: functional, Cricetulus griseus; conditions: read-out: ED50 (the source's name); outline: as §2
[37] = system: Cricetinae gen. sp.; experiment: Cultures with severe degree of squamous metaplasia at a concentration of 10e-10 M; format: functional, Cricetulus griseus; outline: as §2
[38] = system: Cricetinae gen. sp.; experiment: Cultures with marked degree of squamous metaplasia at a concentration of 10e-11 M; format: functional, Cricetulus griseus; outline: as §1
[39] = system: Cricetinae gen. sp.; experiment: Cultures with no evidence of squamous metaplasia at a concentration of 10e-11 M; format: functional, Cricetulus griseus; outline: as §1
[40] = system: Cricetinae gen. sp.; experiment: Cultures with marked degree of squamous metaplasia at a concentration of 10e-9 M; format: functional, Cricetulus griseus; outline: as §1
[41] = system: Cricetinae gen. sp.; experiment: Cultures with no evidence of squamous metaplasia at a concentration of 10e-10 M; format: functional, Cricetulus griseus; outline: as §1
[42] = system: Cricetinae gen. sp.; experiment: Cultures with minimal degree of squamous metaplasia at a concentration of 10e-8 M; format: functional, Cricetulus griseus; outline: as §1

EC50 [16]: 400 pM
SMILES: CC1=C(/C=C/C(C)=C/C=C/C(C)=C/C(=O)NC(C)C(=O)O)C(C)(C)CCC1 (configuration not stated)
Culture [1]: 0%
Culture [2]: 14%
Culture [3]: 0%
Culture [4]: 14%
Culture [5]: 100%
Culture [6]: 0%
Culture [7]: 58%
Culture [8]: 0%
Culture [9]: 0%
Culture [10]: 0%
Culture [11]: 72%
Culture [12]: 0%
Culture [13]: 57%
Culture [14]: 14%
Culture [15]: 0%
Culture [17]: 29%
Culture [18]: 14%
Culture [19]: 14%
Culture [20]: 14%
Culture [21]: 0%

EC50 [36]: 500 pM
SMILES: CC1=C(/C=C/C(C)=C/C=C/C(C)=C/C(=O)NC(Cc2ccccc2)C(=O)O)C(C)(C)CCC1 (configuration not stated)
Culture [22]: 0%
Culture [23]: 0%
Culture [24]: 0%
Culture [25]: 71%
Culture [26]: 57%
Culture [27]: 0%
Culture [28]: 0%
Culture [29]: 14%
Culture [30]: 0%
Culture [31]: 0%
Culture [32]: 29%
Culture [33]: 0%
Culture [34]: 14%
Culture [35]: 29%
Culture [37]: 14%
Culture [38]: 72%
Culture [39]: 14%
Culture [40]: 43%
Culture [41]: 43%
Culture [42]: 0%
